Results on two molecules are retold here after ChEMBL document CHEMBL1212777, “Novel VIM metallo-beta-lactamase variant from clinical isolates of Enterobacteriaceae from Algeria” (2010).

What all share (assay type): functional
Assay [1] relates to Escherichia coli. Kind of assay: Antimicrobial activity against Escherichia coli 138 expressing beta-lactamase VIM-19 by microdilution method. Summed up:
(§1)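 Clinical isolates from intensive care patients. MICs by dilution on Mueller-Hinton agar, inoculum 10^4 CFU per spot, read after growth and interpreted by CA-SFM guidelines. Where the line names an inhibitor, it was held at a fixed level: clavulanic acid 2 μg/ml, tazobactam 4 μg/ml, or EDTA 0.4 mM.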
Background: In broth dilution the organism is exposed to a series of concentrations in liquid medium.

The test system of assay [2] is Escherichia coli. Kind of assay: Antimicrobial activity against Escherichia coli 2603 strain expressing beta-lactamase VIM-19 by microdilution method. Summed up:
as §1

Assay [3] has as its system Klebsiella pneumoniae. The experiment in a line: Antimicrobial activity against Klebsiella pneumoniae 2878 strain expressing beta-lactamase VIM-19 by microdilution method. The gist of the method:
as §1

Assay [4] deals with Klebsiella pneumoniae. The experiment in a line: Antimicrobial activity against Klebsiella pneumoniae 6828 strain expressing beta-lactamase VIM-19 by microdilution method. Summed up:
as §1

Assay [5] deals with Providencia stuartii. The experiment in a line: Antimicrobial activity against Providencia stuartii 6858 strain expressing beta-lactamase VIM-19 by microdilution method. Summed up:
as §1

For assay [6], the system named is Escherichia coli. The experiment in a line: Antimicrobial activity against Escherichia coli C600 2878 transconjugate expressing beta-lactamase VIM-19 by microdilution method. The gist of the method:
(§2)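 MIC by dilution on Mueller-Hinton agar, inoculum 10^4 CFU per spot, interpreted by CA-SFM guidelines. Inhibitor combinations where tested: clavulanic acid 2 μg/ml, tazobactam 4 μg/ml, EDTA 0.4 mM. Transconjugants came from rifampin-resistant E. coli C600 selected on rifampin 300 μg/ml plus cefotaxime 0.5 μg/ml. Transformants came from electroporation into E. coli DH5α selected on cefotaxime 0.5 μg/ml.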

Assay [7] concerns Escherichia coli. Kind of assay: Antimicrobial activity against Escherichia coli DH5alpha 2878 transformant expressing beta-lactamase VIM-19 by microdilution method. Summed up:
as §2

The subject of assay [8] is Escherichia coli. Kind of assay: Antimicrobial activity against Escherichia coli DH5alpha harbouring plasmid BK-VIM-19 expressing beta-lactamase VIM-19 by microdilution method. Summed up:
as §2

The test system of assay [9] is Escherichia coli. The experiment in a line: Antimicrobial activity against Escherichia coli harbouring plasmid BK-CMV expressing beta-lactamase VIM-19 by microdilution method. The gist of the method: as §2
The test system of assay [10] is Escherichia coli. The experiment in a line: Antimicrobial activity against Escherichia coli 138 expressing beta-lactamase VIM-19 by microdilution method in presence of 2 ug/ml clavulanic acid. Summed up:
as §1

Assay [11] deals with Escherichia coli. The experiment in a line: Antimicrobial activity against Escherichia coli 2603 strain expressing beta-lactamase VIM-19 by microdilution method in presence of 2 ug/ml clavulanic acid. Summed up: as §1
The test system of assay [12] is Klebsiella pneumoniae. The experiment in a line: Antimicrobial activity against Klebsiella pneumoniae 2878 strain expressing beta-lactamase VIM-19 by microdilution method in presence of 2 ug/ml clavulanic acid. Summed up:
as §1

The subject of assay [13] is Klebsiella pneumoniae. The experiment in a line: Antimicrobial activity against Klebsiella pneumoniae 6828 strain expressing beta-lactamase VIM-19 by microdilution method in presence of 2 ug/ml clavulanic acid. The gist of the method: as §1
Assay [14] concerns Providencia stuartii. The experiment in a line: Antimicrobial activity against Providencia stuartii 6858 strain expressing beta-lactamase VIM-19 by microdilution method in presence of 2 ug/ml clavulanic acid. Summed up: as §1
For assay [15], the system named is Escherichia coli. Kind of assay: Antimicrobial activity against Escherichia coli C600 2878 transconjugate expressing beta-lactamase VIM-19 by microdilution method in presence of 2 ug/ml clavulanic acid. Summed up:
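Rifampin-resistant E. coli C600 recipient mated with the clinical strain. Transconjugants were selected on agar with rifampin 300 μg/ml plus cefotaxime 0.5 μg/ml. MICs by dilution on Mueller-Hinton agar, inoculum 10^4 CFU per spot, CA-SFM interpretation. Inhibitor at a fixed level: clavulanic acid 2 μg/ml or EDTA 0.4 mM.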

Assay [16] concerns Escherichia coli. Kind of assay: Antimicrobial activity against Escherichia coli DH5alpha 2878 transformant expressing beta-lactamase VIM-19 by microdilution method in presence of 2 ug/ml clavulanic acid. Summed up:
as §2

Assay [17] relates to Escherichia coli. Kind of assay: Antimicrobial activity against Escherichia coli DH5alpha harbouring plasmid BK-VIM-19 expressing beta-lactamase VIM-19 by microdilution method in presence of 2 ug/ml clavulanic acid. The gist of the method: as §2
Assay [18] relates to Escherichia coli. The experiment in a line: Antimicrobial activity against Escherichia coli harbouring plasmidBK-CMV expressing beta-lactamase VIM-19 […] in presence of 2 ug/ml clavulanic acid.
The subject of assay [19] is Escherichia coli. Kind of assay: Antimicrobial activity against Escherichia coli 138 expressing beta-lactamase VIM-19 by microdilution method in presence of 4 ug/ml Tazobactam. Summed up:
as §2

Assay [20] has as its system Escherichia coli. Kind of assay: Antimicrobial activity against Escherichia coli 2603 strain expressing beta-lactamase VIM-19 […] in presence of 4 ug/ml Tazobactam.
Assay [21] concerns Klebsiella pneumoniae. The experiment in a line: Antimicrobial activity against Klebsiella pneumoniae 2878 strain expressing beta-lactamase VIM-19 by microdilution method in presence of 4 ug/ml Tazobactam. The gist of the method: as §1
Assay [22] has as its system Klebsiella pneumoniae. The experiment in a line: Antimicrobial activity against Klebsiella pneumoniae 6828 strain expressing beta-lactamase VIM-19 […] in presence of 4 ug/ml Tazobactam.
In assay [23] the test system is Providencia stuartii. Kind of assay: Antimicrobial activity against Providencia stuartii 6858 strain expressing beta-lactamase VIM-19 by microdilution method in presence of 4 ug/ml Tazobactam. Summed up: as §1
In assay [24] the test system is Escherichia coli. The experiment in a line: Antimicrobial activity against Escherichia coli C600 2878 transconjugate expressing beta-lactamase VIM-19 by microdilution method in presence of 4 ug/ml Tazobactam. Summed up:
as §2

Assay [25] concerns Escherichia coli. Kind of assay: Antimicrobial activity against Escherichia coli DH5alpha 2878 transformant expressing beta-lactamase VIM-19 […] in presence of 4 ug/ml Tazobactam.
Assay [26] relates to Escherichia coli. Kind of assay: Antimicrobial activity against Escherichia coli DH5alpha harbouring plasmid BK-VIM-19 expressing beta-lactamase VIM-19 by microdilution method in presence of 4 ug/ml Tazobactam. Summed up: as §2
For assay [27], the system named is Escherichia coli. Kind of assay: Antimicrobial activity against Escherichia coli harbouring plasmidBK-CMV expressing beta-lactamase VIM-19 […] in presence of 4 ug/ml Tazobactam.

SMILES strings stand for the structures. Converted amounts (≈) assume the structure as drawn.

On to `CC1(C)S[C@@H]2[C@H](NC(=O)[C@H](N)c3ccc(O)cc3)C(=O)N2[C@H]1C(=O)O` [AMOXICILLIN], for which the MIC against Escherichia coli [1], in the assay on Escherichia coli [2], against Klebsiella pneumoniae [3], against Klebsiella pneumoniae [4], against Providencia stuartii [5] and in the assay on Escherichia coli [6] was above 2050 µg/mL in each case. Besides, the MIC is above 2050 µg/mL in the assay with Escherichia coli [7]; above 2050 µg/mL with Escherichia coli [8]; 4 µg/mL (≈ 10.9 µM) in the assay with Escherichia coli [9]; above 2050 µg/mL in the assay with Escherichia coli [10]; above 2050 µg/mL with Escherichia coli [11]; above 2050 µg/mL in the assay on Klebsiella pneumoniae [12]. Besides, the MIC with Klebsiella pneumoniae [13] is above 2050 µg/mL; in the assay on Providencia stuartii [14] it was above 2050 µg/mL; in the assay on Escherichia coli [15], above 2050 µg/mL; in the assay with Escherichia coli [16], above 2050 µg/mL; in the assay with Escherichia coli [17] it was above 2050 µg/mL; in the assay on Escherichia coli [18] it was 4 µg/mL.

In the case of `CCN1CCN(C(=O)N[C@@H](C(=O)N[C@@H]2C(=O)N3[C@@H]2SC(C)(C)[C@@H]3C(=O)O)c2ccccc2)C(=O)C1=O` [PIPERACILLIN], the MIC against Escherichia coli [1] was above 2050 µg/mL; with Escherichia coli [2], above 2050 µg/mL; with Klebsiella pneumoniae [3], 2050 µg/mL (≈ 3960 µM); in the assay on Klebsiella pneumoniae [4] it was 1020 µg/mL (≈ 1980 µM); against Providencia stuartii [5], 256 µg/mL (≈ 495 µM); against Escherichia coli [6] it was 512 µg/mL (≈ 989 µM). Moreover, the MIC in the assay on Escherichia coli [7] came to 1020 µg/mL (≈ 1980 µM); with Escherichia coli [8], 512 µg/mL (≈ 989 µM); in the assay with Escherichia coli [9], 2 µg/mL (≈ 3.86 µM); with Escherichia coli [19], 2050 µg/mL; in the assay with Escherichia coli [20], 1020 µg/mL; in the assay on Klebsiella pneumoniae [21], 2050 µg/mL. Besides, the MIC in the assay on Klebsiella pneumoniae [22] is 1020 µg/mL; in the assay with Providencia stuartii [23] it was 256 µg/mL; in the assay on Escherichia coli [24] it was 512 µg/mL; in the assay on Escherichia coli [25], 1020 µg/mL; with Escherichia coli [26], 512 µg/mL; in the assay on Escherichia coli [27], 2 µg/mL.
